Only some compounds are listed: those with a hit (about 3% of all), similar ones and a draw of the others.
DNA FID counter – compounds displacing fluorescent DNA intercalator, primary screen, artefact control for HCV NS3 helicase inhibitor project, biochemical, FID fluorescence. DNA fluorescent intercalator displacement. inhibition, % at 7.9 µM. 0.17% of 290,000 active. AID 1845, 2009; in the data active = inhibition above about 37%;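 note: 0% = vehicle and 100% = reference compound; higher means more ethidium bromide displaced from hairpin DNA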
ANO1 activ – TMEM16A chloride channel activators or potentiators, primary screen, cell-based, HTS; Anoctamin-1 (Mus musculus), Q8BHY3; AID 623877, 2012; HEK293 TMEM16A/YFP-H148Q/I152L, iodide quench fluorescence; hits give low values; B-score at 10 µM; 0.3% of 340,000 active;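 active = fluorescence-ratio B-score plate-corrected deviation score at least 3 library SD below zero, with starting fluorescence score within 5 deviations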;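 note: channel opened by trigger with iodide after compound preincubation; score built on the fluorescence ratio of max minus min over baseline; more negative score means more quench and so TMEM16A activation or potentiation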
Target sequence (Q8BHY3 whole entry, looked up): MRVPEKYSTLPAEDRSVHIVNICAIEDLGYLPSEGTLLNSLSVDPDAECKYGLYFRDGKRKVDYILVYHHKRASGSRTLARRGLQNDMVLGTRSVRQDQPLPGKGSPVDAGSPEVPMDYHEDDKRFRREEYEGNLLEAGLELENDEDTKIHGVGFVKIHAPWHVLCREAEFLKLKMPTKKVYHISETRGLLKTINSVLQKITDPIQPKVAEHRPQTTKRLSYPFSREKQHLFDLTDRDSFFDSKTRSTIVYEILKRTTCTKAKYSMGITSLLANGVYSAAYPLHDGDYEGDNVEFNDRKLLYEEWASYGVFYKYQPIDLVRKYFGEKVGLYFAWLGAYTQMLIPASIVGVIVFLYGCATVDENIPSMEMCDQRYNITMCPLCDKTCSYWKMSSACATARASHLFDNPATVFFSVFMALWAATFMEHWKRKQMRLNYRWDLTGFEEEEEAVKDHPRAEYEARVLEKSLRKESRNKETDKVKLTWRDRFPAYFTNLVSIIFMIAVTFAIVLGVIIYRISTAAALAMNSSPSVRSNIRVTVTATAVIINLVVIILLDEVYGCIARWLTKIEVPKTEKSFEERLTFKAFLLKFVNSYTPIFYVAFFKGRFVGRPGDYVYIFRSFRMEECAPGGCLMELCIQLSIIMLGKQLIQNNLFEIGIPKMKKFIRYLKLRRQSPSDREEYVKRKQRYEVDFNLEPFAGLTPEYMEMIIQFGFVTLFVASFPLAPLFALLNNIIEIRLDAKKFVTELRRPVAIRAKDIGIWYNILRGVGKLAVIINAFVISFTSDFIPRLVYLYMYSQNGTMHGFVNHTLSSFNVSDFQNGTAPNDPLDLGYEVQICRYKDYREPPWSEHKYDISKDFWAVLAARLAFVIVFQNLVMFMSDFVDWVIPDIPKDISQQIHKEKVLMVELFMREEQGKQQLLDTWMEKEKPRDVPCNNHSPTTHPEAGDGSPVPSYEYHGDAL
Kir21 block – inhibitors of mouse Kir2.1 inward-rectifier potassium channel; Inward rectifier potassium channel 2 (Mus musculus), P35561; HEK293-Kir2.1, FluxOR thallium flux fluorescence; hits give low values; B-score at 10 µM; 0.85% of 310,000 active;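 active = fluorescence ratio B-score at or below minus 3 SD of library scores, with starting-brightness B-score within 2 SD, cut at about -4.2 in these data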;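 note: channel flux triggered by added potassium and thallium sulfate stimulus; B-score of peak minus minimum fluorescence over baseline after thallium stimulus; more negative B-score means stronger Kir2.1 block with less thallium influx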
TMEM16A inh – TMEM16A chloride channel inhibitors, primary screen, cell-based, HTS; AID 588511, 2011; 1.2% of 310,000 active; normalized B-score (activity score, 25-100; higher = stronger inhibition) at 10 µM; Anoctamin-1 (Mus musculus), Q8BHY3; HEK293 TMEM16A/YFP iodide influx fluorescence, ionomycin;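 active = ratio plate-corrected score three or more library SD toward inhibition, starting fluorescence score within five deviations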;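 note: score derived from kinetic fluorescence span divided by baseline fluorescence per well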
SR-BI uptake up – activators of SR-BI mediated DiI-HDL uptake, primary screen, ldlA[mSR-BI] CHO cells, DiI fluorescence. activation, % at 12.5 µM. 3 h; 100 = double the neutral-control signal. 0.096% of 320,000 active;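 active = mean replicate activation of at least 60% and every replicate at or above 60%; inconclusive = mean or all-replicate condition met, but not both; inactive = mean below 60% and not all replicates reaching 60%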;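 note: 0% = median plate neutral-control signal and 100% = twice that signal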
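Material – SR-BI-overexpressing, LDLR-lacking CHO cells · Medium – BSA-supplemented, HEPES-buffered Ham's F12, pH 7.4 · Doses – single concentration · Times – compound with DiI-HDL co-incubation, 3 h at 37 °C · Measured by – bottom-read fluorescence, 550/595 nm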
SR-BI HDL uptake – inhibitors of SR-BI mediated HDL lipid uptake, primary screen, ldlA[mSR-BI] cells, fluorescence, single point; 0.96% of 320,000 active; AID 488896, 2010; inhibition, % at 12.5 µM; ldlA[mSR-BI] CHO cells, DiI-HDL uptake fluorescence, 3 h;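 active = mean replicate inhibition of at least 70% and a set share of replicates each scoring 70 or more; inconclusive = meets just one of the two criteria; inactive = fails both criteria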;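 note: 0% = median of neutral control wells and 100% = median of positive control wells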
TMEM16A reconf – TMEM16A chloride channel inhibitors, confirmation, cell-based, re-confirmation; shares compounds with TMEM16A inh; HEK293 TMEM16A/YFP-H148Q, iodide quench fluorescence; ionomycin added to raise cell calcium; inhibition, % at 10 µM; 39% of 2,300 active; AID 652189, 2013;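 active = mean duplicate percent inhibition, scaled so buffer wells are 0 and the reference blocker 100, over three buffer SD above buffer mean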
TMEM16A Ca cntr – calcium mobilization in TMEM16A/YFP HEK293 cells, confirmation, counter-screen for TMEM16A inhibitor project; shares compounds with TMEM16A inh; Fluo4 calcium mobilization; calcium response (% of ionomycin), % at 10 µM; 2% of 2,300 active;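 active = duplicate-averaged calcium signal over 20% of the ionomycin maximum, relative to buffer baseline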;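 note: each well's signal is peak minus trough fluorescence divided by its pre-addition baseline; 0% = buffer wells and 100% = ionomycin wells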
YFP-HEK293 quench – iodide YFP quench changes in parental YFP-HEK293, counter-screen for TMEM16A inhibitor project, cell-based. ionomycin. 2,300 tested, under 10 active. shares compounds with TMEM16A inh. YFP ratio F(max-min)/F0 at 10 µM;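 active = yellow fluorescent protein signal ratio exceeding the buffer control mean by over 5 SD of those controls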;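 note: ratio is mean of duplicate wells from kinetic YFP trace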
ClC-1 rat inh – ClC-1 chloride channel inhibition, selectivity assay for TMEM16A inhibitor project, cell-based, voltage-dependent ClC-1 | shares compounds with TMEM16A inh | CHO ClC-1-YFP, iodide influx fluorescence quench; iodide control reads 0, buffer control 100 | AID 652236, 2013 | 2,300 tested, under 10 active | ratio percent, % at 10 µM;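 active = duplicate-mean ratio percent above the mean of iodide-only control wells, which defines zero, plus 5 of their SD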;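 note: higher percent means stronger block of ClC-1 iodide influx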
Starred values were filed as active, the others as inactive; i = inactive; ? = inconclusive; · = no result given.

SMILES | DNA FID counter | ANO1 activ | Kir21 block | TMEM16A inh | SR-BI uptake up | SR-BI HDL uptake | TMEM16A reconf | TMEM16A Ca cntr | YFP-HEK293 quench | ClC-1 rat inh
Cc1nn(-c2cc(C(F)(F)F)ccc2Cl)c2nc(C(F)(F)F)[nH]c(=O)c12 | -8.6 | i | -1.69 | i | 9.1 | -9.1 | · | · | · | ·
Cc1cc2cc(CNC(=O)C3CC3)ccc2n1C | -22.5 | i | -1.81 | 100* | 8.7 | -8.7 | i | i | -1.01 | -8.0
CCC(C)N(C(=O)CSc1nnc2ccccn12)C1CCS(=O)(=O)C1 (stereo unspecified) | · | i | · | · | 11.9 | -11.9 | · | · | · | ·
COc1cccc(C(=O)N2CCCN(C)CC2)c1OC | 1.7 | i | 0.4 | i | 0.3 | -0.3 | · | · | · | ·
Cc1ccc(-n2c(SCC(=O)N(C)C)nnc2-c2ccco2)cc1 | -17.5 | i | -0.46 | i | 42.4 | -42.4 | · | · | · | ·
CC(C)(C)c1cccc(Cn2nnc3ccccc32)c1O | · | i | 0.92 | 100* | 16.7 | -16.7 | 24.5%* | i | -1.04 | -25.0
Nc1nc(COC(=O)C2CCN(C(=O)c3ccc(Cl)cc3)CC2)nc(Nc2ccccc2)n1 | · | i | · | · | ? | -185.0 | · | · | · | ·
CC(=O)/C(N=Nc1cccc(C(F)(F)F)c1)=C(\C)O | -1.2 | i | 1.02 | i | -3.0 | 3.0 | · | · | · | ·
Cc1sc(NC(=O)C2CSC3(C)CCC(=O)N23)nc1-c1ccc(F)cc1 (stereo unspecified) | -28.0 | i | 0.02 | i | -49.6 | 49.6 | · | · | · | ·
CCCCOC(=O)c1ccc(NC(=O)C(=O)NCc2cccnc2)cc1 | -17.6 | i | -1.23 | 25* | 9.8 | -9.8 | i | i | -1.2 | -7.0
COc1ccc(Cn2nnnc2C(c2ccccc2)N2CCN(C3CCCC3)CC2)cc1 (stereo unspecified) | 9.9 | i | 0.35 | · | -7.2 | 7.2 | · | · | · | ·
S=C1NCC(c2ccccc2)S1 (stereo unspecified) | · | i | · | · | · | · | · | · | · | ·
CCOC(=O)c1c(NC(=O)CSc2nc3cccnc3n2C)sc(C(C)=O)c1C | -6.5 | i | -0.5 | i | -43.1 | 43.1 | · | · | · | ·
CCC(C(=O)N1CCN(C(=O)c2ccco2)CC1)c1ccccc1 (stereo unspecified) | -12.5 | i | 0.16 | 100* | 10.6 | -10.6 | i | i | -0.969 | -22.5
CSc1ccccc1OCc1cc(C(=O)N(C)Cc2cc(C)[nH]n2)no1 | -37.9 | i | -0.78 | i | -37.5 | 37.5 | · | · | · | ·
Cc1ccc(NC(=O)CCCN2C(=O)NC(C)(C)C2=O)cc1 | · | i | · | · | 30.3 | -30.3 | · | · | · | ·
CC1=CC(C)(C)N2C(=O)C3(C(C#N)=C(N)Oc4cc(O)ccc43)c3c(C)c(C)cc1c32 (stereo unspecified) | -32.5 | i | 0 | 100* | 42.0 | -42.0 | 45.0%* | i | -1.18 | -14.5
COc1cccc(-c2ncc3ccccc3c2COC(=O)CCC(=O)O)c1 | · | i | · | · | 21.0 | -21.0 | · | · | · | ·
CCN(C(=O)CN1C(=O)S/C(=C\c2ccc(F)cc2)C1=O)C1CCS(=O)(=O)C1 (stereo unspecified) | -30.0 | i | 0.14 | i | 3.0 | -3.0 | · | · | · | ·
CC(NC(=O)Cn1cc2c(n1)CCCCC2)c1ccccc1 (stereo unspecified) | -6.1 | i | -2.5 | 25* | -4.1 | 4.1 | i | i | -1.18 | -3.0
CC(C)(C)NC(=O)COC(=O)c1snc(C(=O)NC2CCCCC2)c1N | -27.8 | i | -0.39 | 100* | -4.0 | 4.0 | i | i | -0.988 | -20.5
COC(=O)c1ccc(CSc2nc(C(F)(F)F)c3c(c2C#N)CCC3)o1 | -20.1 | i | -0.09 | 100* | -40.2 | 40.2 | i | i | -1.13 | -12.0
Cc1cc(C)c(NC(=O)C2=CCN(S(=O)(=O)c3ccc(F)cc3)CC2)c(C)c1 | -9.3 | i | 0.18 | i | -11.5 | 11.5 | · | · | · | ·
COc1ccc(N(C)C(=O)c2cc3c(s2)-c2ccc(Cl)cc2S(=O)(=O)C3)c(OC)c1 | -48.2 | i | -1.53 | 25* | -24.6 | 24.6 | 25.5%* | i | -0.815 | -7.5
CCCCOC(=O)n1c(=O)oc2ccc(S(=O)(=O)N3CCCCC3)cc21 | -23.0 | i | -0.96 | 25* | · | · | 20.0%* | i | -1.04 | -8.5
SMILES | DNA FID counter | ANO1 activ | Kir21 block | TMEM16A inh | SR-BI uptake up | SR-BI HDL uptake | TMEM16A reconf | TMEM16A Ca cntr | YFP-HEK293 quench | ClC-1 rat inh
CCn1c(N2CCN(S(=O)(=O)c3ccc(Cl)cc3)CC2)nc2ccccc21 | -18.5 | i | -0.11 | 25* | -16.8 | 16.8 | i | i | -1.3 | -8.0
NC(=O)NC(=O)COC(=O)CCCc1c[nH]c2ccccc12 | -1.7 | i | 1.36 | 100* | 32.1 | -32.1 | i | i | -1.03 | -14.0
COc1ccccc1NC(=O)CN1CCN(CC(=O)Nc2ccc(S(N)(=O)=O)cc2)CC1 | -17.9 | i | 0 | i | 7.9 | -7.9 | i | i | -0.898 | -7.0
CCN1C[C@@H]2[C@@H]3C(=O)N(C)C(=O)[C@@H]3[C@](Cc3ccccc3)(C1=O)N2C(=O)c1ccccc1 | · | i | · | · | 6.1 | -6.0 | · | · | · | ·
O=C(CSc1ncccn1)NCc1ccc2c(c1)OCO2 | -9.9 | i | 1.03 | i | 9.8 | -9.8 | · | · | · | ·
O=C(Nc1cc(S(=O)(=O)N2CCCCC2)ccc1O)c1ccccc1NS(=O)(=O)c1ccc(F)c(F)c1 | -29.6 | i | -0.16 | 25* | 1.9 | -1.9 | 50.0%* | i | -0.797 | -10.0
Cn1nc(C(=O)NCc2ccccc2Cl)c2c1-c1ccccc1S(=O)(=O)C2 | -8.7 | i | 0 | i | -24.2 | 24.2 | · | · | · | ·
CN(C)c1ccc(/C=N/N2C(=N)N(c3ccccc3)C(=S)C2=Nc2ccccc2)cc1 | -6.6 | · | · | · | · | · | · | · | · | ·
O=C(Nc1nnc(-c2ccccc2)s1)c1cc(S(=O)(=O)N2CCOCC2)c(Cl)cc1Cl | 1.3 | i | -0.27 | 25* | 4.7 | -4.7 | i | i | -1.24 | -4.5

Source: PubChem BioAssay
